An excerpt weighted towards active compounds, which were near 1.9% of everything screened.
Env fusion inh – HIV envelope-mediated fusion inhibition. hit rate 1.1% among 360,000. inhibition, % at 12.3 µM. HeLa-JRFL Env/CEM21 cell fusion, luciferase;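 active = mean replicate inhibition score of at least 50 and every replicate individually at or above 50; inconclusive = only one of the two criteria met; inactive = mean below 50 and not all replicates reaching 50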;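 note: 0% = plate neutral controls and 100% = maraviroc near 300 nM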
PglD DTNB – blocks C. jejuni PglD acetyltransferase activity | inhibition, % at 12.5 µM | purified PglD enzyme, DTNB colorimetric CoA detection | AID 602405 | hit rate 0.098% among 360,000; in the data active = inhibition above about 16%, passing the limit was not always enough; inconclusive = no clear call, values can overlap the other calls
SR-BI DiI inh – blocks mouse SR-BI lipid uptake from DiI-HDL; ldlA[mSR-BI] CHO cells, DiI-HDL uptake fluorescence, 3 h; inhibition, % at 12.5 µM; hit rate 0.96% among 320,000; AID 488896;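 active = mean replicate inhibition of at least 70% and a set share of replicates each scoring 70 or more; inconclusive = meets just one of the two criteria; inactive = fails both criteria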;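 note: 0% = median of neutral control wells and 100% = median of positive control wells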
SR-BI DiI-HDL act – activators of SR-BI mediated HDL lipid uptake | CHO ldlA[mSR-BI] cells, DiI-HDL uptake fluorescence, 3 h; 100 = double the neutral-control signal | activation, % at 12.5 µM | hit rate 0.096% among 320,000;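 active = mean replicate activation of at least 60% and every replicate at or above 60%; inconclusive = mean or all-replicate condition met, but not both; inactive = mean below 60% and not all replicates reaching 60%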;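 note: 0% = median plate neutral-control signal and 100% = twice that signal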
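System: LDL receptor-deficient CHO ldlA cells overexpressing murine SR-BI | Timing: 3 h uptake period with compound, 37 °C | Medium: HEPES-buffered (25 mM, pH 7.4) F12 plus 0.5% BSA | Dosing: Single-point compound dose | Signal: Bottom-read fluorescence, 550/595 nm | Read-out: Retained DiI signal reflecting DiI-HDL uptake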
Rtt109 Vps75 – C. albicans Rtt109 histone acetyltransferase inhibition. Q5AAJ8. purified Rtt109/Vps75, ThioGlo CoA-SH fluorescence, 4 h. inhibition, % at 34.9 µM. hit rate 0.16% among 330,000. AID 540336;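 active = inhibition of at least 50% in every replicate; inconclusive = best replicate reaches 50% inhibition but some replicates fall short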
Target sequence (Q5AAJ8 whole entry, looked up): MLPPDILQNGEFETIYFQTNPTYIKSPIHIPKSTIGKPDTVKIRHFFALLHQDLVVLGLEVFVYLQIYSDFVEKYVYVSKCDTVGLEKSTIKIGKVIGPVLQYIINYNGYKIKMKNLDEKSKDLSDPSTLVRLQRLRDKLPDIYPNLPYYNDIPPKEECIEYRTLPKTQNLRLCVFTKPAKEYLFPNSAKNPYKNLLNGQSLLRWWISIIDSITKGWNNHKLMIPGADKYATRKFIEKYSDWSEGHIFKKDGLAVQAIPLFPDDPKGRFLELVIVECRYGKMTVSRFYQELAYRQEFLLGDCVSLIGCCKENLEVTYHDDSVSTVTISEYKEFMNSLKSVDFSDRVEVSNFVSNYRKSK
Glyco luc inh – N-linked glycosylation inhibition; D54 ERlucT glycosylation luciferase reporter, 24 h; percent of 100 nM tunicamycin response; reporter increase, % at 12.5 µM; hit rate 0.23% among 360,000; AID 588692;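 active = mean luciferase reporter signal, scaled so untreated is 0 and the glycosylation-blocking control 100, at or above a set limit in every replicate; inconclusive = mean reaches the limit but not every replicate does; inactive = mean below the limit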;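 note: luciferase carries N-glycosylation sites so blocking glycosylation raises the light; 0% = median of neutral control wells and 100% = median of 100 nM tunicamycin wells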
Numbers without * were called inactive; ? = inconclusive; . = not tested or not shown; [ ] = remark or other dose.

SMILES	Env fusion inh	PglD DTNB	SR-BI DiI inh	SR-BI DiI-HDL act	Rtt109 Vps75	Glyco luc inh
C[C@H](CO)N1C[C@H](C)[C@@H](CN(C)C(=O)c2ccncc2)Oc2ncc(C#CC3CC3)cc2C1=O	-9[16.7 µM]	.	.	.	.	.
O=C(C[n+]1cccc(NC(=O)c2ccccc2)c1)c1cccc([N+](=O)[O-])c1	-3	-4	-20	20	.	0
CC(C)NC(=O)Nc1ccc2c(c1)C(=O)N([C@H](C)CO)C[C@@H](C)[C@H](CN(C)C(=O)Nc1ccc3c(c1)OCO3)OCCCC[C@@H](C)O2	10[16.7 µM]	-4	.	.	.	.
COc1ccc(NC(=O)Nc2ccc3c(c2)C(=O)N([C@H](C)CO)C[C@H](C)[C@H](CN(C)C(=O)c2ccccc2)OCCCC[C@H](C)O3)cc1	61*[16.7 µM]	-4	.	.	.	.
CC(C)CC#Cc1cnc2c(c1)C(=O)N([C@H](C)CO)C[C@H](C)[C@H](CN(C)Cc1cccc(F)c1)O2	4[16.7 µM]	-1	.	.	.	.
CC=Cc1ccc2n(c1=O)C[C@H]1[C@H](CO)[C@@H](C(=O)NCC3CC3)N(C(=O)CC3CC3)[C@@H]21 (mixture of isomers)	.	-1	.	.	.	.
C/C=C/c1cnc2c(c1)C(=O)N([C@@H](C)CO)C[C@H](C)[C@@H](CN(C)C(=O)Cc1ccccn1)O2	0[16.7 µM]	-4	.	.	.	.
C[C@@H]1CN([C@H](C)CO)C(=O)c2c(c3ccccc3n2C)-c2ccccc2CO[C@@H]1CN(C)S(=O)(=O)c1cccc(F)c1	95*[16.7 µM]	-1	.	.	.	.
CCCCCCCCCCn1ccc(=N)cc1	78*	2	-14	14	-1	11
Cc1noc(C)c1NC(=O)N(C)C[C@@H]1OCCCC[C@H](C)Oc2ccc(NC(=O)Nc3ccc4c(c3)OCO4)cc2C(=O)N([C@H](C)CO)C[C@@H]1C	-10[16.7 µM]	6	.	.	.	.
C[C@@H]1CN([C@@H](C)CO)C(=O)c2cc(NC(=O)CCC(F)(F)F)ccc2O[C@H]1CN(C)S(=O)(=O)c1cn(C)cn1	.	2	.	.	.	.
CCOc1cc(CNC(C)C)c(Cl)cc1OCC(=O)NCCc1ccccc1	.	-8	78*	-78	5	-4
CC(Sc1nc2ccccc2c(=O)n1C)C(=O)N(C)C1CCCCC1 (stereo not given)	62*	-6	-21	21	-1	-2
C[C@@H]1CN([C@H](C)CO)C(=O)c2cc(NC(=O)Nc3ccc(C(F)(F)F)cc3)ccc2O[C@H]1CN(C)S(=O)(=O)c1ccc(Cl)cc1	?	1	-73	73*	-1	-12
Cc1ccc(O)c(N=CC2=C(O)c3ccccc3C2=O)c1	-85	-6	118*	-118	0	1
C[C@H](CO)N1C[C@H](C)[C@@H](CN(C)C(=O)Nc2ccc(F)cc2)Oc2ccc(NS(=O)(=O)c3cccs3)cc2CC1=O	-2[16.7 µM]	-1	.	.	.	.
COc1ccc(Cl)c2sc(N(CCN(C)C)C(=O)CCS(=O)(=O)c3ccc(C)cc3)nc12	-12	.	-34	34	1	0
O=S(=O)(N[C@@H]1CC[C@@H](CCn2cc(-c3cccnc3)nn2)O[C@H]1CO)c1ccc(Cl)cc1	5[16.7 µM]	2	.	.	.	.
Cc1cccc2cc(/C=C/C(=O)c3ccco3)c(Cl)nc12	4	3	.	.	.	31*
CCNC(=O)[C@@H]1[C@@H](CO)[C@@H]2Cn3c(ccc(-c4ccc(F)cc4)c3=O)[C@H]1N2C	.	6	.	.	.	.
CC(C)c1c(C(=O)N/N=C/c2ccoc2)nnn1-c1nonc1N	1	0	-5	5	0	1
CCOC(=O)C1CCCc2c1[nH]c1ccc(Cl)cc21 (stereo not given)	9	.	19	-19	-1	0
NC(N)=N/N=C/c1ccc2cccc(OCc3ccccc3)c2n1	-29	.	13	-13	-8	29*
O=[N+]([O-])c1ccccc1/C=C/C=N/Nc1nc(N2CCCCC2)nc(N2CCCCC2)n1	1	.	79*	-79	-7	-2
COc1ccc(C(=O)NCc2ccccc2CN2CCCC2)cc1S(=O)(=O)N1CCOCC1	62*	2	-12	12	0	-2
SMILES	Env fusion inh	PglD DTNB	SR-BI DiI inh	SR-BI DiI-HDL act	Rtt109 Vps75	Glyco luc inh
COc1cc2nc(NC(=O)c3ccccc3)sc(=O)c2cc1OC	59*	-5	26	-26	-12	41*
O=C(CSC1=NC2(CCCCCC2)N=C1c1ccccc1)Nc1ccc2c(c1)OCCO2	28	0	15	-15	-12	-1
Cc1ccc(-c2nnc(N3CCN(C(=O)COc4ccccc4)CC3)c3ccccc23)cc1	68*	-3	57	-57	16	-3
CC(C)C(=O)Nc1nc(-c2ccc(S(=O)(=O)N3CCOCC3)cc2)cs1	21	2	1	-1	-19	-4
C[C@H]1CN([C@@H](C)CO)C(=O)Cc2cc(NC(=O)Nc3ccc(F)cc3)ccc2O[C@H]1CN(C)Cc1ccc(C(F)(F)F)cc1	-15[16.7 µM]	.	.	.	.	.
CO[C@H]1CN(C)C(=O)c2ccc(NC(=O)c3ccccc3F)cc2OC[C@@H](C)NC[C@@H]1C	-9[16.7 µM]	1	.	.	.	.
CO/N=C/c1ccc(N2CCN(C(=O)c3ccc(Cl)cc3Cl)CC2)c([N+](=O)[O-])c1	78*	-1	37	-37	27	-3
COc1ccccc1Nc1ccc(NC(=O)c2cccc([N+](=O)[O-])c2C)cc1	?	1	84*	-84	5	-1
CCNC(=O)C[C@@H]1CC[C@@H]2[C@H](COC[C@@H](O)CN2C(=O)c2ccccn2)O1	65*[16.7 µM]	-1	.	.	.	.
CC(=O)NC[C@H]1[C@@H](c2ccc(-c3cccc(F)c3)cc2)[C@@H](CO)N1C(C)=O	.	4	.	.	.	.
COc1cc(C(=O)N=c2sc3c(C)ccc(OC)c3n2C)cc(OC)c1OC	-11	.	78*	-78	-2	12
N#CCCN(C(=O)COC(=O)c1ccc(S(=O)(=O)N2CCOCC2)cc1)c1ccccc1	-119	3	-22	22	2	-1
C[C@H]1CCCCO[C@H](CN(C)C(=O)c2ccccc2)[C@@H](C)CN([C@@H](C)CO)C(=O)c2cc(NS(=O)(=O)c3ccc(F)cc3)ccc2O1	-4[16.7 µM]	-2	.	.	.	.
C[C@H](NC(=O)C[C@@H]1C=C[C@@H](NC(=O)Cc2ccccn2)[C@@H](CO)O1)c1ccccc1	.	1	.	.	.	.
O=C(Nc1nc(-c2ccncc2)cs1)c1ccc(S(=O)(=O)N2CCOCC2)cc1	-16	.	-1	1	-11	-1
O=[N+]([O-])c1ccc(N/N=C/c2sc(N3CCOCC3)nc2-c2ccccc2)c(S(=O)(=O)Nc2ccccc2Cl)c1	95*	.	-17	17	1	0
CN(C)S(=O)(=O)c1ccc(-c2csc(N/N=C/c3ccc(O)cc3)n2)cc1	29	1	87*	-87	10	-14
O=C(O)C1Nc2c(O)cc(Cl)c([N+](=O)[O-])c2C2C=CCC12 (stereo not given)	-13	.	83*	-83	9	-1
Cc1noc(C)c1S(=O)(=O)N(C)C[C@@H]1OCCCC[C@@H](C)Oc2ccc(NC(=O)Nc3ccc4c(c3)OCO4)cc2C(=O)N([C@H](C)CO)C[C@@H]1C	-6[16.7 µM]	-3	.	.	.	.

Screening results: PubChem BioAssay, Broad Institute
